ChEMBL document CHEMBL2380202, “Identification of substituted 2-thio-6-oxo-1,6-dihydropyrimidines as inhibitors of human lactate dehydrogenase” (Bioorg Med Chem Lett, 2013)
In brackets after ≈: the same amount, converted by molar mass. Activity calls are given as the source filed them. The rule behind the calls is not given here.

Legend:
[1] = target: T1, L-lactate dehydrogenase A chain (Homo sapiens, UniProt P00338); assay: Binding affinity to human recombinant carboxy-terminal avi-tagged LDHA (1 to 331) expressed in Escherichia coli by surface plasmon resonance analysis presence of NADH
In short: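 SPR with NADH present; twofold dilution series of analyte injections; K_D obtained by fitting kinetics or the equilibrium dose response; arithmetic mean of 2 separate runs.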

[2] = target: T1, L-lactate dehydrogenase A chain; assay: Inhibition of human recombinant carboxy-terminal his-tagged LDHA (1 to 331) expressed in Escherichia coli using pyruvate as substrate after 10 mins by UV endpoint analysis
[3] = target: L-lactate dehydrogenase B chain (Homo sapiens, UniProt P07195); assay: Inhibition of human recombinant carboxy-terminal his-tagged LDHB (1 to 333) expressed in insect cells using pyruvate as substrate after 10 mins by UV endpoint analysis
[4] = Clearance in human liver microsomes at 1 uM up to 60 mins; type: ADME, Microsome
In short: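 Human liver microsome stability, single determination (n = 1); in vitro result extrapolated to in vivo clearance, classed stable below 6.2 and labile above 15.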

[5] = Aqueous solubility of the compound in PBS buffer at pH 7.2 at 100 uM after 24 hrs; type: physicochemical
In short: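 Aqueous solubility estimated from a high-throughput assay; single determination (n = 1).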

[6] = target: L-lactate dehydrogenase (Homo sapiens) (UniProt V9HWB9); assay: Inhibition of LDH in human HCC1954 cells assessed as lactate accumulation up to 50 uM after 6 hrs; type: cell-based
[7] = target: T2, Malate dehydrogenase, mitochondrial (Homo sapiens, UniProt P40926); assay: Inhibition of human recombinant carboxy-terminal his-tagged MDH-2 (20 to 338) expressed in Escherichia coli using oxaloacetic acid as substrate after 10 mins by UV endpoint analysis
T2 sequence (P40926 whole entry): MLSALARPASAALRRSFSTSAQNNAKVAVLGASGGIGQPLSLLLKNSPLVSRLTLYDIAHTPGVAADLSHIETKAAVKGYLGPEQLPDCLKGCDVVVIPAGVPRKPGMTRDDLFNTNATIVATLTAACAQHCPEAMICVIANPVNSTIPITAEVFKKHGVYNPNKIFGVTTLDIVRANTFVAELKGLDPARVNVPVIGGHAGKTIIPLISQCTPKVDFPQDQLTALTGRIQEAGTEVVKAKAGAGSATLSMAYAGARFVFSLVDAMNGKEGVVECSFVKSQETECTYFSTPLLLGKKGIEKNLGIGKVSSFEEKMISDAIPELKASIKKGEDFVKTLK
In short: (§1)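 Biochemical enzyme inhibition; reported as the arithmetic mean of 2 separate runs (n = 2).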

[8] = target: T1, L-lactate dehydrogenase A chain; assay: Inhibition of human recombinant carboxy-terminal his-tagged LDHA (1 to 331) expressed in Escherichia coli using pyruvate as substrate after 10 mins by MS endpoint analysis; in short: as §1
[9] = target: T3, Malate dehydrogenase, cytoplasmic (Homo sapiens, UniProt P40925); assay: Inhibition of human recombinant carboxy-terminal his-tagged MDH-1 (3 to 334) expressed in Escherichia coli using oxaloacetic acid as substrate after 10 mins by UV endpoint analysis; in short: as §1
T3 sequence (P40925 whole entry): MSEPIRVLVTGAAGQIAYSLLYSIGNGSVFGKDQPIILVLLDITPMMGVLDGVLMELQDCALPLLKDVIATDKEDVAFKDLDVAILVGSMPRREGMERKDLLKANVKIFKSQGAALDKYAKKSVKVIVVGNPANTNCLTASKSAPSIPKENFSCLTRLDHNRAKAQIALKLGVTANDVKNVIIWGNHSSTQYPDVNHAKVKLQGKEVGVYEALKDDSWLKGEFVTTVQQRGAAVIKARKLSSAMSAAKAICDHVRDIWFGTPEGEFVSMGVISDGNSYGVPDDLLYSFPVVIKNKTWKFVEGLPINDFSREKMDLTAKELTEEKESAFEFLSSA

[10] = target: T1, L-lactate dehydrogenase A chain; assay: Binding affinity to human recombinant carboxy-terminal avi-tagged LDHA (1 to 331) expressed in Escherichia coli by surface plasmon resonance analysis absence of NADH
In short: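 SPR run without NADH; analyte injected as a twofold dilution series; K_D estimated relative to a control; mean of 2 separate runs.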

L-lactate dehydrogenase B chain, sequence (P07195 whole entry): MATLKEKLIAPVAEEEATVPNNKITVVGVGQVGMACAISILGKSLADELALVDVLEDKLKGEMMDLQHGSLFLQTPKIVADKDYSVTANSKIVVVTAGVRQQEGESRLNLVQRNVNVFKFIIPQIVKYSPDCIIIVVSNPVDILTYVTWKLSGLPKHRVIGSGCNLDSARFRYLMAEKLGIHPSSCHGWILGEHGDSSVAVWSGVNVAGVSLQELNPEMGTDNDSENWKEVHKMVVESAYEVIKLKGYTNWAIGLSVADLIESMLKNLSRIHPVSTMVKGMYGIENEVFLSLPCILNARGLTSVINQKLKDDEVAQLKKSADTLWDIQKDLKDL

COc1cccc(-c2nc(SCC(=O)Nc3ccc(S(N)(=O)=O)cc3)[nH]c(=O)c2C#N)c1
Kd [1]: 38.4 µM | IC50 [2]: 42.4 µM

Cc1ccc(NC(=O)CSc2nc(-c3ccc(Cl)cc3)c(C#N)c(=O)[nH]2)cc1C
Kd [1]: 552 µM | IC50 [3]: > 100 µM | IC50 [2]: 38.6 µM

CNS(=O)(=O)c1ccc(NC(=O)CSc2nc(-c3ccc(Cl)cc3)c(C#N)c(=O)[nH]2)cc1
Kd [1]: 532 µM | IC50 [3]: > 100 µM | IC50 [2]: > 100 µM

CC(Sc1nc(-c2ccc(Cl)c(Cl)c2)c(C#N)c(=O)[nH]1)C(=O)Nc1ccc(S(N)(=O)=O)cc1 (racemic)
CLhep predicted at 1 µM [4]: 2.6 mL/min/kg | Kd [1]: 5.1 µM | IC50 [3]: 3.7 µM | IC50 [2]: 0.75 µM | solubility at 24 h, 100 µM [5]: 30 µM (≈ 15.7 µg/mL) | inhibition [6]: inactive

CC(Sc1nc(-c2ccccc2)cc(=O)[nH]1)C(=O)Nc1ccc(S(N)(=O)=O)cc1 (racemic)
IC50 [2]: > 100 µM

N#Cc1c(-c2ccc(Cl)cc2)nc(SCC(=O)Nc2cccc(Cl)c2)[nH]c1=O
Kd [1]: 386 µM | IC50 [3]: > 100 µM | IC50 [2]: 55.8 µM

CC(Sc1nc(-c2ccc(Cl)cc2)c(C#N)c(=O)[nH]1)C(=O)Nc1ccc(S(N)(=O)=O)cc1 (racemic)
CLhep predicted at 1 µM [4]: 2.6 mL/min/kg | Kd [1]: 2.2 µM | IC50 [3]: 3 µM | IC50 [2]: 0.48 µM | solubility at 24 h, 100 µM [5]: 58 µM (≈ 28.4 µg/mL) | inhibition [6]: inactive

CCc1ccccc1NC(=O)CSc1nc(-c2ccc(Cl)cc2)c(C#N)c(=O)[nH]1
Kd [1]: 1210 µM | IC50 [2]: > 100 µM

CCC(Sc1nc(-c2cccc(OC)c2)c(C#N)c(=O)[nH]1)C(=O)Nc1ccc(S(N)(=O)=O)cc1 (racemic)
CLhep predicted at 1 µM [4]: 6.9 mL/min/kg | Kd [1]: 8.9 µM | IC50 [3]: 7.7 µM | IC50 [2]: 7.4 µM

N#Cc1c(-c2ccc(Cl)cc2)nc(SCC(=O)Nc2ccc(Cl)cc2)[nH]c1=O
Kd [1]: 570 µM | IC50 [3]: > 100 µM | IC50 [2]: 55.7 µM

N#Cc1c(-c2ccc(Cl)cc2)nc(SCC(=O)Nc2ccc(F)c(Cl)c2)[nH]c1=O
Kd [1]: 314 µM | IC50 [3]: > 100 µM | IC50 [2]: 46.8 µM

NC(=O)C(=O)O [OXAMATE]
IC50 [3]: 33.8 µM

Cc1c(Cl)cccc1NC(=O)CSc1nc(-c2ccc(Cl)cc2)c(C#N)c(=O)[nH]1
Kd [1]: 462 µM | IC50 [3]: > 100 µM | IC50 [2]: 50.2 µM

COc1ccccc1NC(=O)CSc1nc(-c2ccc(Cl)cc2)c(C#N)c(=O)[nH]1
Kd [1]: 1110 µM | IC50 [2]: > 100 µM

N#Cc1c(-c2ccccc2)nc(SCC(=O)Nc2ccc(S(N)(=O)=O)cc2)[nH]c1=O
Kd [1]: 15.4 µM | IC50 [2]: 12.1 µM

Cc1ccc(NC(=O)CSc2nc(-c3ccc(Cl)cc3)c(C#N)c(=O)[nH]2)cc1Cl
Kd [1]: 466 µM | IC50 [2]: 27.6 µM

Cc1ccccc1NC(=O)CSc1nc(-c2ccc(Cl)cc2)c(C#N)c(=O)[nH]1
Kd [1]: 1010 µM | IC50 [2]: > 100 µM

CC(C)c1ccc(NC(=O)CSc2nc(-c3ccc(Cl)cc3)c(C#N)c(=O)[nH]2)cc1
Kd [1]: 552 µM | IC50 [2]: 22.6 µM

CC(Sc1nc(-c2ccc(Cl)c(F)c2)c(C#N)c(=O)[nH]1)C(=O)Nc1ccc(S(N)(=O)=O)cc1 (racemic)
CLhep predicted at 1 µM [4]: 3.4 mL/min/kg | Kd [1]: 2.9 µM | IC50 [3]: 2.3 µM | IC50 [2]: 0.71 µM | solubility at 24 h, 100 µM [5]: 64 µM (≈ 32.5 µg/mL) | inhibition [6]: inactive

CC(Sc1ncc(C#N)c(=O)[nH]1)C(=O)Nc1ccc(S(N)(=O)=O)cc1 (racemic)
IC50 [2]: 12.5 µM

CCC(Sc1nc(-c2ccc(Cl)cc2)c(C#N)c(=O)[nH]1)C(=O)Nc1ccc(S(N)(=O)=O)cc1 (racemic)
CLhep predicted at 1 µM [4]: 2.8 mL/min/kg | Kd [1]: 3 µM | IC50 [3]: 2.4 µM | IC50 [2]: 0.65 µM | solubility at 24 h, 100 µM [5]: 136 µM (≈ 68.5 µg/mL)

N#Cc1c(-c2ccc(Cl)cc2)nc(SCC(=O)Nc2ccc(S(N)(=O)=O)cc2)[nH]c1=O
CLhep predicted at 1 µM [4]: 5.3 mL/min/kg | IC50 [7]: > 10 µM | Kd [1]: 6.1 µM | IC50 [8]: 1.9 µM | IC50 [9]: > 10 µM | IC50 [2]: 8.8 µM | Kd [10]: 384 µM

COc1ccc(CNC(=O)c2cc(=O)c3c(O)cc(OCCc4ccc(NC(=O)C(=O)O)c(OC)c4)cc3o2)cc1
IC50 [7]: 8.48 µM | IC50 [9]: 6.78 µM

Cc1cccc(NC(=O)CSc2nc(-c3ccc(Cl)cc3)c(C#N)c(=O)[nH]2)c1C
Kd [1]: 1060 µM | IC50 [2]: > 100 µM

COc1ccc(NC(=O)CSc2nc(-c3ccc(Cl)cc3)c(C#N)c(=O)[nH]2)cc1Cl
Kd [1]: 640 µM | IC50 [3]: > 100 µM | IC50 [2]: 26.5 µM
